# Results reported in the RNAGym collection of RNA variant scans (doi:10.1126/science.aae0568).
# This sample holds only a part of the variants without activity.
# B1: tRNA (parent)
# chain: GUUCCGUUGGCGUAAUGGUAACGCGUCUCCCUCCUAAGGAGAAGACUGCGGGUUCGAGUCCCGUACGGAACG
# Variants of: B1
# Test: yeast fitness relative to wild type (ratio to wild type); higher = fitter; tRNA-Arg(CCU), competitive growth, 37 C, YPD
# Method in brief: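 Genotype frequency changes were the basis for Darwinian fitness relative to wild type. The frequencies came from 100-nucleotide paired-end sequencing of gene amplicons from the start population and each end population of pooled yeast strains with tRNA-Arg(CCU) gene variants at the native locus. Competition ran in YPD at 37°C for 24 hours in six replicates, genotypes needed ≥ 100 starting reads, and estimates < 0.5 were set to 0.5.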
row,Variant,yeast fitness
1,C5U A57U G63A,≤ 0.5
2,C5U A65C,0.922
3,C5U A65C G68A,0.681
4,C5U A65G A69G A70U,≤ 0.5
5,C5U A65U,0.999
6,C5U A65U G67A,0.921
7,C5U A69C,0.865
8,C5U A70G,1.01
9,C5U A70U,0.98
10,C5U C11A A14C C33G,≤ 0.5
11,C5U C11A A14G A42G C49U U64A,≤ 0.5
12,C5U C11A A20C C22G C30U C31G C61A,0.543
13,C5U C11A A21C C27G,0.564
14,C5U C11A A21G A40U,0.68
15,C5U C11A A21G G23C U64A,≤ 0.5
16,C5U C11A A43U C66U,0.621
17,C5U C11A A45G,0.537
18,C5U C11A C24G C27G A36U G38C A70C,≤ 0.5
19,C5U C11A C24G C27G A36U G38C C60A C66A,≤ 0.5
20,C5U C11A C24G C27G A36U G38C C60G C66A,0.522
21,C5U C11A C24G C27G A36U G38C U53G,≤ 0.5

row,Variant,yeast fitness
1,C5U C11A C31U C34U,≤ 0.5
2,C5U C11A C34G,≤ 0.5
3,C5U C11A G50C C66U,≤ 0.5
4,C5U C11A U13C C24G C30G C46U,0.629
5,C5U C11A U26A C29U C30A C31U C60U C61U,≤ 0.5
6,C5U C11G A14G C29G,≤ 0.5
7,C5U C11G A15U G56C C61G,≤ 0.5
8,C5U C11G A15U U32A U35G,0.562
9,C5U C11G C22G C46G,≤ 0.5
10,C5U C11G C24U A42C A65C A70U,≤ 0.5
11,C5U C11G C29G C46U,≤ 0.5
12,C5U C11G C33G,≤ 0.5
13,C5U C11G C34U A42C C61A A70U,≤ 0.5
14,C5U C11G C49U C61A,≤ 0.5
15,C5U C11G G48C C66U,≤ 0.5
16,C5U C11G G51A,≤ 0.5
17,C5U C11G U13C A15U U32A U35G C55A C61G,≤ 0.5
18,C5U C11U,0.889
19,C5U C11U A15C C29A C30A A36U G38C C61U C66A,≤ 0.5
20,C5U C11U A36U C49G,≤ 0.5
21,C5U C11U A36U C62A,≤ 0.5

row,Variant,yeast fitness
1,C5U C11U A57U,0.544
2,C5U C11U A65U C66G,≤ 0.5
3,C5U C11U A69U,0.734
4,C5U C11U C24A C55A A65G,≤ 0.5
5,C5U C11U C29A A40C A45C C61G,0.612
6,C5U C11U C29U C30G A70C,≤ 0.5
7,C5U C11U C34A,0.558
8,C5U C11U C49U,0.721
9,C5U C11U C60U A69U,0.538
10,C5U C11U C62U G68A,≤ 0.5
11,C5U C11U G25A A37G C60G,≤ 0.5
12,C5U C11U G67C,0.659
13,C5U C11U U28G A40C,1.13
14,C5U C11U U32G C33A U47A C62U C66G,≤ 0.5
15,C5U C11U U35G A43U C46G U53C A69C,0.549
16,C5U C22A A45C,0.564
17,C5U C22A C29U G51C,≤ 0.5
18,C5U C22A C33G C55U,≤ 0.5
19,C5U C22A G25A C66U,≤ 0.5
20,C5U C22G A40G,0.741
21,C5U C22G A69C,0.691

row,Variant,yeast fitness
1,C5U C22G C24A,≤ 0.5
2,C5U C22G C24A A57C,≤ 0.5
3,C5U C22G C24G C31U,0.552
4,C5U C22G C24G C31U A70C,≤ 0.5
5,C5U C22G C24G C31U C55A,≤ 0.5
6,C5U C22G C27G C29G C49U,≤ 0.5
7,C5U C22G C27U,0.612
8,C5U C22G C29A A45U A70C,≤ 0.5
9,C5U C22G C29A C61A,≤ 0.5
10,C5U C22G C29G C60A G67A,≤ 0.5
11,C5U C22G C29G U32C,≤ 0.5
12,C5U C22G U26G A42C,≤ 0.5
13,C5U C22G U47C,0.687
14,C5U C22U A37C C55A,0.538
15,C5U C22U A37C G48U C55A,≤ 0.5
16,C5U C22U A57U,0.574
17,C5U C22U C27U A42G C55A C60A,≤ 0.5
18,C5U C22U C30G A57U C66U A70U,≤ 0.5
19,C5U C22U C31U C49A U59C A69U,≤ 0.5
20,C5U C22U C33U A70C,≤ 0.5
